Like-named read-outs stand apart in the source and are kept apart here. Marks after values point to notes of the source that are not given here.
How the values were obtained:
[1] = NCT02093728 and NCT02046850; cited from earlier work
[2] = assay type: in vivo, human; details: for t1/2: arithmetic mean (SD); for tmax: median (min-max)
plasma proteins = experiment: Unbound fraction in plasma; assay type: in vitro ADME, human; details: healthy subjects; for fu,av: 50 mg, median (min-max)
In short: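 Unbound fraction was measured in human plasma by ultrafiltration after a single oral dose. Ultrafiltrate was analysed by LC-MS/MS in MRM mode with carbon-13 internal standards. Within each subject, the mean percentage unbound from 3 results was applied to all of that subject's samples to give the average fraction unbound (fu,av).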

[3] = Renal impairment study: excretion in urine and blood dialysate; assay type: in vivo, human
In short: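 Subjects were ESRD patients on haemodialysis or healthy subjects with creatinine clearance >80 mL/min, each given 50 mg orally while fasted. ESRD patients were dosed once after dialysis and, after a washout of ≥7 days, once 1 h before dialysis. Urine was collected predose and in intervals to 72 h. Dialysate spot samples were taken every 30 min, and parameters were derived by the area under the excretion rate curve method. Analysis was by LC-MS/MS.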

[4] = assay type: in vivo, human; details: for t1/2: arithmetic mean (SD); for AUC, geometric least-squares mean / Cmax, geometric least-squares mean: fixed-effect ANOVA; for Cmax / MRAUC (metabolite-to-parent AUC ratio) / MRCmax (metabolite-to-parent Cmax ratio) / AUCu / Cmax,u: geometric mean (gCV%); for tmax: median (min-max); for AUCu / Cmax,u: unbound
[5] = Hepatic impairment study: excretion in urine; assay type: in vivo, human
In short: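 Urine from hepatic-impairment and healthy subjects was collected at −12 to 0 h predose, then 0–6, 6–12, 12–24, 24–36 and 36–48 h, and every 24 h to 120 h after a single oral dose. Dosing followed an overnight fast, with fasting until 4 h postdose. Analytes were measured by LC-MS/MS (positive electrospray, MRM) against carbon-13 internal standards.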

[6] = healthy subjects, 50 mg, geometric mean (gCV%)
[7] = mild hepatic impairment, 50 mg, geometric mean (gCV%)
[8] = moderate hepatic impairment, 50 mg (N = 6) or 25 mg (N = 2), geometric mean (gCV%)
[9] = moderate hepatic impairment, 50 mg dose only
[10] = moderate hepatic impairment, 50 or 25 mg
[11] = severe hepatic impairment, 20 mg
[12] = ESRD, treatment period 1 (50 mg after dialysis)
[13] = ESRD, treatment period 2 (50 mg 1 h before dialysis)

AUC(0–t)/dose, geometric least-squares mean ([2]; healthy subjects, 50 mg): 4.841 ng·h/mL/mg
Cmax/dose, geometric least-squares mean ([2]; healthy subjects, 50 mg): 1.809 ng/mL/mg
t1/2 ([2]; healthy subjects, 50 mg): 9.24 (3.33) h
AUC(0–t)/dose [2, 6]: 4.84 (43.4) ng·h/mL/mg
Cmax/dose [2, 6]: 1.81 (57.0) ng/mL/mg
tmax ([2]; healthy subjects, 50 mg): 1.00 (1.00‐2.00) h
AUC(0-t)/dose lower than in healthy subjects ([2]; mild hepatic impairment): 49%
Cmax/dose lower than in healthy subjects ([2]; mild hepatic impairment): 56%
AUC(0–t)/dose, geometric least-squares mean ([2]; mild hepatic impairment, 50 mg): 2.445 ng·h/mL/mg
Cmax/dose, geometric least-squares mean ([2]; mild hepatic impairment, 50 mg): 0.8041 ng/mL/mg
t1/2 ([2]; mild hepatic impairment, 50 mg): 5.18 (1.51) ^f h
AUC(0–t)/dose [2, 7]: 2.45 (41.1) ng·h/mL/mg
Cmax/dose [2, 7]: 0.804 (57.7) ng/mL/mg
tmax ([2]; mild hepatic impairment, 50 mg): 1.50 (1.00‐4.00) h
AUC(0–t)/dose, Hepatic impairment/healthy ratio (90%CI) ([2]; mild vs healthy): 50.51 (28.28, 90.19) %
Cmax/dose, Hepatic impairment/healthy ratio (90%CI) ([2]; mild vs healthy): 44.44 (25.70, 76.85) %
AUC(0-t)/dose lower than in healthy subjects ([2]; moderate hepatic impairment): 62%
Cmax/dose lower than in healthy subjects ([2]; moderate hepatic impairment): 70%
AUC(0–t)/dose [2, 8]: 1.83 (129.6) ng·h/mL/mg
Cmax/dose [2, 8]: 0.548 (102.8) ng/mL/mg
t1/2 [2, 9]: 7.72 (2.92) ^i h
tmax [2, 9]: 1.25 (1.00‐1.50) ^f h
AUC(0–t)/dose, geometric least-squares mean [2, 10]: 1.826 ng·h/mL/mg
Cmax/dose, geometric least-squares mean [2, 10]: 0.5485 ng/mL/mg
AUC(0–t)/dose, Hepatic impairment/healthy ratio (90%CI) ([2]; moderate vs healthy): 37.72 (21.12, 67.37) %
Cmax/dose, Hepatic impairment/healthy ratio (90%CI) ([2]; moderate vs healthy): 30.31 (17.53, 52.42) %
MRCmax (metabolite-to-parent Cmax ratio) ([2]; severe hepatic impairment, 20 mg (N = 3), geometric mean (gCV%)): 0.00778 (29.2) ^h
Cmax/dose ([2]; severe hepatic impairment, 20 mg, geometric mean (gCV%)): 0.173 (44.3) ng/mL/mg
tmax [2, 11]: 2.00 (1.50‐2.00) ^h
median unbound fraction (plasma proteins; in both studies): ~0.6%
fu,av (plasma proteins; hepatic impairment study): 0.61 (0.54‐0.70) ^j %
fu,av (plasma proteins; renal impairment study): 0.688 (0.659‐0.712) ^e %
dose excreted in dialysate ([3]; ESRD, dosed 1 h before dialysis): 0.089%
fraction excreted in urine ([3]; healthy subjects, 50 mg): 0.73%
Cmax, ESRD/Healthy Ratio (90%CI) ([4]; ESRD treatment period 1 vs healthy): 84.48 (61.60, 115.86) %
AUC, ESRD/Healthy Ratio (90%CI) ([4]; ESRD treatment period 1 vs healthy, 50 mg): 91.95 (67.73, 124.83) %
AUC lower when dosed before vs after dialysis ([4]; ESRD, 50 mg): 10%
Cmax lower when dosed before vs after dialysis ([4]; ESRD, 50 mg): 15%
t1/2 [4, 12]: 6.28 (2.87) ^d h
AUC, geometric least-squares mean [4, 12]: 171.0 ng·h/mL
Cmax [4, 12]: 45.1 (40.4) ng/mL
tmax [4, 12]: 1.25 (0.50‐3.00) h
Cmax, geometric least-squares mean ([4]; ESRD, treatment period 1): 45.15 ng/mL
MRAUC (metabolite-to-parent AUC ratio) ([4]; ESRD, treatment period 1): 0.0864 (45.9) ^d
MRCmax (metabolite-to-parent Cmax ratio) ([4]; ESRD, treatment period 1): 0.0623 (42.8)
t1/2 [4, 13]: 5.79 (2.52) ^d h
Cmax [4, 13]: 38.5 (57.7) ng/mL
tmax [4, 13]: 1.50 (1.00‐2.00) h
MRAUC (metabolite-to-parent AUC ratio) ([4]; ESRD, treatment period 2): 0.0930 (48.6) ^d
MRCmax (metabolite-to-parent Cmax ratio) ([4]; ESRD, treatment period 2): 0.0759 (35.9)
t1/2 ([4]; healthy subjects, 50 mg): 5.41 (1.40) h
AUC, geometric least-squares mean ([4]; healthy subjects, 50 mg): 185.9 ng·h/mL
Cmax ([4]; healthy subjects, 50 mg): 53.4 (52.1) ng/mL
tmax ([4]; healthy subjects, 50 mg): 1.50 (1.00‐3.00) h
Cmax, geometric least-squares mean ([4]; healthy subjects): 53.45 ng/mL
MRAUC (metabolite-to-parent AUC ratio) ([4]; healthy subjects): 0.0710 (38.4)
MRCmax (metabolite-to-parent Cmax ratio) ([4]; healthy subjects): 0.0619 (32.9)
AUCu [4, 12]: 2.10 (19.2) ^e ng·h/mL
Cmax,u [4, 12]: 0.561 (14.8) ^e ng/mL
AUCu ([4]; healthy subjects, 50 mg): 1.72 (14.4) ^e ng·h/mL
Cmax,u ([4]; healthy subjects, 50 mg): 0.619 (8.5) ^e ng/mL
dose excreted in urine ([5]; healthy subjects, 50 mg): 0.78%
dose excreted in urine ([5]; mild hepatic impairment, 50 mg): 0.64%
dose excreted in urine ([5]; moderate hepatic impairment): 0.20%
dose excreted in urine [5, 11]: 0.09%
SMILES: O=C(NOCCO)c1cc2nc[nH]c2c(F)c1Nc1ccc(Br)cc1Cl [N‐desmethyl selumetinib]
AUC and Cmax as percentage of the parent compound [1]: ~7%

Source: paper PMC5412920 (Journal of Clinical Pharmacology, 2016)
